Source: PubChem BioAssay (several laboratories)
PP5 primary = inhibitors of human protein phosphatase 5 (PP5). purified PP5c, OMFP substrate fluorescence. P53041. inhibition, % at 6.7 µM. 0.18% of 320,000 active;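 active means inhibition above the campaign's mean inhibition across all tested compounds plus 3 SD, cut at about 9.5% in these data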
Cardio protect = modulators protecting cardiomyocytes from myocardial damage. protection from H2O2 cell death, % at 20 µM. AID 588492. 0.63% of 360,000 active. H9c2 cardiomyocytes, H2O2 injury protection, ATPLite, 2 h;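 active means compounds giving at least 50% protection of heart cells from peroxide-induced death in the single-dose screen, raw or plate-pattern-corrected value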
JMJD2C inh = human JMJD2C demethylase inhibition; GST-JMJD2C(1-420) H3K9me3 demethylation, DELFIA europium; inhibition, % at 2.35 µM; 0.069% of 330,000 active; AID 2099;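 active means more than half of a compound's replicate wells show inhibition beyond 50%, single wells judged on their own value; inconclusive means some, but no more than half, of replicates pass 50% inhibition; inactive means no replicate passes 50% inhibition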;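 further: signal counts dimethyl H3K9 product captured on neutravidin plate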
p-CIP stab down = compounds decreasing mouse p/CIP protein stability; decrease of EGFP signal, % at 10 µM; Q05BA5; F442A p/CIP-EGFP cells, EGFP fluorescence, 16 h; 0.01% of 290,000 active;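 active means EGFP signal decrease of at least 30% at 10 µM or well 3 SD below plate mean, unless failing retest; inactive means the rest, including hits failing retest or dose response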
Fh CTSL1 inh = counter-screen for PFM18AAP inhibitors: inhibitors of F. hepatica cathepsin L1 | recombinant F. hepatica cathepsin L1, Z-Leu-Arg-MCA fluorescence | 0.49% of 300,000 active | AID 1906 | inhibition, % at 5.96 µM;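 active means inhibition above the mean of all tested compounds plus 3 SD, set per screening campaign, cut at about 17% in these data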
T cruzi inh = blocks replication of Trypanosoma cruzi; T. cruzi beta-gal in NIH3T3, luminescence, 90 h; inhibition, % (concentration not given with the values); 1.4% of 300,000 active; AID 1885;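 active means mean inhibition across valid replicates above about 55%, limit read from the data; inconclusive means mean below that limit but half or more replicates reach it; inactive means mean below it, under half of replicates reach it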;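 further: signal also drops with host cell toxicity which is not excluded here; higher percent means less beta-gal luminescence so fewer parasites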
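Assay system: NIH/3T3 host cells with β-galactosidase reporter T. cruzi; input: 5,000 host fibroblasts per well; compound: single 50 nL compound addition per well in DMSO; timing: ≥90 h infection period, 3 h prior cell attachment; measured by: GalScreen β-gal luminescence, detergent lysis, 60 min; evaluation: percent inhibition of parasite-derived β-gal signal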
Numbers stand for hits; 0 = inactive; ? = inconclusive; - = no result shown. Compounds with a hit are over-represented: about 2.4% of the library has one in this group of screens.

SMILES	PP5 primary	Cardio protect	JMJD2C inh	p-CIP stab down	Fh CTSL1 inh	T cruzi inh
COc1ccc2o/c(=N/NC(=O)c3cccs3)c(C(N)=O)cc2c1	0	53.5	0	0	0	0
Fc1ccc(NC(=S)N2CCn3cccc3C2c2cccnc2)cc1 (configuration not stated)	0	0	0	0	0	71.1
O=c1cc(-c2ccc([N+](=O)[O-])cc2)c2ccc(O)cc2o1	0	60	0	0	0	0
CN(CCOc1ccccc1)CCOc1ccccc1	0	0	0	0	0	0
CC1Cc2ccccc2N1C(=O)c1cnc2n(c1=O)CCS2 (configuration not stated)	0	0	0	0	66.2	0
CC(=O)N1c2ccc(S(=O)(=O)N3CCCC3C(=O)Nc3ccc(C)cc3)cc2CC1C (configuration not stated)	0	0	0	0	18.8	0
COc1cc2c(OC(C)=O)c3c(c(-c4ccc5c(c4)OCO5)c2cc1OC)C(=O)OC3	0	0	0	0	0	0
N#C/C(=C\Nc1ccc2c(c1)OCCO2)c1nc(-c2ccccc2)cs1	0	0	0	0	0	0
CC1CN(S(=O)(=O)c2cccc(C(=O)NCc3ccco3)c2)CC(C)O1 (configuration not stated)	0	0	0	-	-	-
CCCc1ccc(O)c(N=Cc2cc(Br)cc(OCC)c2O)c1	0	71	0	0	0	0
Nc1c(C(=O)NC2CC2)c2nc3ccccc3nc2n1-c1ccc2c(c1)OCO2	0	77	0	0	0	0
CC(=O)C[C@H](O)CC(=O)[C@H]1OC(=O)CC/C=C\Cc2ccccc21	0	0	0	-	-	-
Cc1cc(NC(=O)c2cc(-c3cccnc3)nc3c(C)c(C)ccc23)no1	0	0	0	0	0	0
Nc1nonc1C(=O)N/N=C/c1ccc(-c2cccc([N+](=O)[O-])c2)o1	0	0	0	0	0	0
CC(=O)N1CCN(c2ccc(S(=O)(=O)N3CCCCC3)cc2[N+](=O)[O-])CC1	-	0	0	-	-	-
CCOc1ccc(NC(=O)CN(C)CC(=O)Nc2cc(Cl)ccc2C#N)cc1OCC	0	0	60	0	0	0
Cc1ccc(-c2cc(C(F)F)nc(NCc3cccnc3)n2)cc1	0	0	0	0	0	60
Cn1nc([N+](=O)[O-])nc1Oc1ccccc1F	0	0	0	0	0	74
Cc1ccc(NCC(=O)Nc2cccc(F)c2)cc1S(=O)(=O)N1CCCCCC1	0	0	0	0	0	0
CC1(C)CC2CC(C)(CN2S(=O)(=O)c2ccc(C(=O)Nc3ccc(Cl)c(S(=O)(=O)N4CCOCC4)c3)cc2)C1 (configuration not stated)	0	0	0	0	0	63
CCC(C)N(C(=O)CSc1nnc(COc2ccccc2F)n1N)C1CCS(=O)(=O)C1 (configuration not stated)	0	0	0	-	0	0
Cc1nn(Cc2ccc(F)cc2)c(Cl)c1/C=N/NC(=O)c1ccccc1	0	0	0	0	0	66
COc1ccc(-c2oc3ncnc(NCCN4CCOCC4)c3c2-c2ccc(OC)cc2)cc1	0	74.9	0	0	0	?
Cn1c(C(=O)Nc2ccc3c(c2)OCO3)cc2c(=O)n(C)c3ccccc3c21	0	0	0	0	0	0
O=C(NNC(=O)C1CCN(C(=O)Nc2ccccc2)CC1)c1ccc([N+](=O)[O-])cc1	0	0	0	-	-	-
SMILES	PP5 primary	Cardio protect	JMJD2C inh	p-CIP stab down	Fh CTSL1 inh	T cruzi inh
Cc1cc(C(=O)N/N=C/c2cc(Br)cc(Br)c2OC(=O)c2cccc(F)c2)n[nH]1	0	83	0	0	0	65
CN(C)c1ccc(/C=N/NC(N)=S)cc1[N+](=O)[O-]	0	0	0	0	18.7	0
O=C1Nc2ccccc2C12OCC1(CO2)COC2(OC1)C(=O)Nc1ccccc12 (configuration not stated)	0	0	0	0	27.7	0
CCCCN1CC(N(C)CCN(C)C)CS1(=O)=O (configuration not stated)	-	0	-	-	-	-
CCn1c(SCC(=O)NCCc2ccccc2)nc2sc3c(c2c1=O)CCN(C)C3	0	0	-	0	0	-
COc1ccc(NC(=O)c2c(NC(=O)CNCc3ccco3)sc3c2CCC3)cc1	0	0	0	0	0	0
Cc1cc(/C=N/NC(=O)CC#N)c(C)n1-c1ccc([N+](=O)[O-])cc1	0	0	0	0	0	0
O=C(c1ccco1)N1CCN(Cc2csc(-c3ccccc3Cl)n2)CC1	0	0	0	0	0	0
COc1ccc(C(C)(O)c2nc(-c3ccoc3)cs2)cc1 (configuration not stated)	-	0	-	-	-	-
CC(=O)NC(c1ccc(C)cc1)c1cc(Cl)c2cccnc2c1O (configuration not stated)	-	0	0	0	-	62
COc1ccc(-c2csc(N(CCCN(C)C)C(=O)c3cccs3)n2)cc1	0	0	0	0	0	65.7
CCN(c1ccccc1)S(=O)(=O)c1ccc(OC)c(NC(=O)Cc2ccc(F)cc2)c1	0	0	0	-	-	-
CCNc1nc(NC(C)C)nc(N(C#N)CC(=O)OC)n1	0	0	0	0	71.4	0
O=C(COC(=O)c1ccc(Br)o1)NCc1ccccc1Cl	-	0	0	-	-	-
Oc1ccc(Nc2nc3ccccc3nc2Nc2ccc(O)cc2)cc1	0	0	0	0	0	71.2
CCN(CC)CCNc1c2c(c(C#N)c3nc4ccccc4n13)CCCC2	0	0	0	0	0	63
Cc1cccc(/C=C/C(=O)c2ccc(NC3=NCCCS3)cc2)c1	0	0	0	0	0	55.5
COC(=O)Oc1ccc(/C=C/C(=O)OC(C)C)cc1OC(=O)OC	0	54	0	0	0	0
Fc1ccc(NC(=S)Nc2nccs2)cc1	0	0	0	0	0	65.6
CC(C)CC(C(=O)Nn1cnnc1)N1C(=O)c2ccccc2C1=O (configuration not stated)	0	0	0	0	23	0
CC(=O)N1CC(C)Sc2ccc(S(=O)(=O)NC(C)c3ccccc3)cc21 (configuration not stated)	0	0	0	0	0	0
OC(COc1ccc(OCC(O)CN2CCCCC2)cc1)CN1CCCCC1 (configuration not stated)	0	0	0	0	0	0
CCOc1ccccc1N1CC(O)=C(c2nc3ccccc3s2)C1=N	0	95.2	0	0	0	0
O=C(CCc1nc2ccccc2c(=O)[nH]1)N1CCN(c2ccccc2Cl)CC1	-	64	0	-	-	-
